Bioassay records from PubChem.
Compounds with a hit are over-represented: about 1.6% of the library has one in this group of screens.
Mdm2 ligase inh: inhibitors of human Mdm2 E3 ubiquitin ligase; actives 0.11% (n = 210,000); AID 1230; Q00987; signal enhancement, % at 5 µM; cell-based MDM2 ubiquitination luciferase reporter, 2 h; 0 = plate control, 100 = twice control, blank-subtracted;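 active = signal enhancement of 30% or more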;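 also: luminescence tracks abundance of the self-degrading MDM2-luciferase fusion protein; higher signal means inhibition of MDM2 E3 ligase activity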
Target sequence (Q00987 whole entry, looked up, the tested form may be a part): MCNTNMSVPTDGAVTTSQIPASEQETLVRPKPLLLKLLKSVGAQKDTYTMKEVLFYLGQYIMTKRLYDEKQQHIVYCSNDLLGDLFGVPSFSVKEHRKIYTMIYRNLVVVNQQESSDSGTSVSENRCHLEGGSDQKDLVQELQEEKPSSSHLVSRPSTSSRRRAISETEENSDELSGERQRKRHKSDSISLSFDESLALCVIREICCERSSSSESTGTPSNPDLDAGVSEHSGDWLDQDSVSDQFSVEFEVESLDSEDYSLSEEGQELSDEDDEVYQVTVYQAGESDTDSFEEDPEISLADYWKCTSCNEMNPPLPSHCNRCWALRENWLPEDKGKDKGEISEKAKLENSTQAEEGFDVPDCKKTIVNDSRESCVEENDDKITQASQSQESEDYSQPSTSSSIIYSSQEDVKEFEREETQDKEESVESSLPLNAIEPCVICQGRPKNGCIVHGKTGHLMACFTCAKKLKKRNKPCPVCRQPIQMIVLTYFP
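Assay system: stable mammalian line carrying autodegrading MDM2–luciferase fusion reporter; Input: 2000 cells in each well; Compound dosing: single-point 5 µM; Schedule: 2 h compound exposure at 37 °C; Signal: SteadyLite luciferase luminescence after 15 min room-temperature reagent incubation; Evaluation: % luminescence enhancement versus blank-corrected plate control mean; Benchmarks: plate controls and plate blanks.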
Wee1 stabilizer: inhibitors of human Wee1 degradation; P30291; HeLa Luc-Wee1K328M stability, luciferase luminescence; 100% = proteasome inhibitor MG132 effect; reporter increase, % at 5 µM; actives 1.2% (n = 220,000);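 active = activation above the mean of all tested compounds plus 3 SD, set per screening run, cut at about 8.8% in these data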;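 also: cells exposed to compound for 20 h before luminescence read; 0% = DMSO alone and 100% = MG132 at 30 µM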
Pf gamet viab: P. falciparum stage V gametocyte viability inhibition. AID 743093. actives 0.065% (n = 150,000). inhibition, % at 10.9 µM. P. falciparum stage V gametocytes, ATP luminescence, 24 h;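 active = inhibition above the mean plus 3 SD of compounds within the control limits, set per campaign, cut at about 38% in these data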;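 also: 0% = DMSO wells and 100% = medium only without gametocytes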
TNF necrop inh: TNF-alpha cell death inhibition in Jurkat FADD-/- cells. Jurkat FADD-/- TNF necroptosis rescue, ATP luminescence, 24 h; 0 = TNF only, 100 = no-TNF cells. activation (protection from cell death), % at 10 µM. actives 0.068% (n = 220,000);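 active = activation, meaning protection from cell death, of at least 50% relative to plate controls; inactive = activation below 50%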;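 also: necroptosis triggered by 40 ng/mL TNF-alpha added together with compound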
zVAD death inh: L929 zVAD cell death inhibition. AID 1377. actives 0.38% (n = 220,000). L929 zVAD necroptosis rescue, ATP luminescence, 24 h; with zVAD 60 µM. viability rescue, % at 10 µM;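 active = activation, scaled between plate controls, above about 75%, limit read from the data; inactive = activation under that limit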;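 also: 0% = zVAD with DMSO and 100% = DMSO alone without zVAD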
zVAD necrop conf: confirmed blocker of zVAD induced death in L929 cells; shares compounds with zVAD death inh; L929 zVAD-induced necroptosis rescue, ATP luminescence, 24 h; activation (protection from necroptosis), % at 10 µM; actives 16% (n = 760); AID 463117;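 active = mean protection from necroptosis of at least 50% over duplicate tests; inactive = mean protection below 50%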;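 also: 0% = cells with zVAD alone and 100% = vehicle cells without zVAD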
Numbers without * were called inactive; x = not tested or not shown.

SMILES | Mdm2 ligase inh | Wee1 stabilizer | Pf gamet viab | TNF necrop inh | zVAD death inh | zVAD necrop conf
COc1ccc(-n2cnc3cc(NC(=O)c4ccco4)ccc32)cc1 | -3 | 0 | x | 4 | 83* | 47
CCOc1cc(C)c(Cl)cc1S(=O)(=O)NC1CC(C)(C)NC(C)(C)C1 | -9 | 0 | -10 | 4 | 0 | x
COc1ccc(N/N=C(/C(N)=O)C2=NC(C)(C)Cc3ccccc32)cc1 | -5 | -2 | -6 | 2 | 76* | 39
Cc1c(NC(=O)COC(=O)c2cc(-c3ccc(-c4ccccc4)cc3)nc3ccccc23)c(=O)n(-c2ccccc2)n1C | -15 | 2 | 13 | 0 | 1 | x
CCn1c(COc2cccc3ccccc23)nnc1SCC(=O)OC1CCCCC1 | -15 | -4 | 6 | 1 | 1 | x
C=CCOc1ccc(/C=C/C(C)=N\O)cc1 | -20 | -2 | -6 | 1 | 79* | 10
O=C(CSc1nnnn1-c1ccc(O)cc1)Nc1ccc(N2CCOCC2)c(Cl)c1 | -4 | 1 | x | 5 | 76* | 75*
CCN1CCN(Cc2ccc(NC(=O)c3ccc(C)c(NC(=O)c4nccnc4N)c3)cc2C(F)(F)F)CC1 | -4 | x | -1 | 21 | 80* | 79*
CN(C)Cc1cc(C(C)(C)C)c(O)c(C(C)(C)C)c1 | -10 | -2 | x | -1 | 0 | x
CCc1cccc(CC)c1N(COC)C(=O)Cn1nnc2ccccc21 | -11 | 0 | x | 1 | 0 | x
COCC(C)NC(C(=O)Nc1ccc(C)c(Cl)c1)c1ccccc1 (centres undefined) | -12 | 5 | 22 | 3 | 0 | x
COC(C(=O)Nc1ccc(F)cc1F)c1ccccc1 (centres undefined) | -7 | 1 | x | 97* | 83* | 40
O=Nc1c2ccc[nH]c-2c2ccc([N+](=O)[O-])cc12 | -17 | -3 | 19 | 1 | 75* | 0
COc1ccc2c(C)nc(Nc3nc(C)c(C)c(=O)[nH]3)nc2c1 | -25 | 2 | 8 | -19 | 113* | 1
Cc1nc2cc(NC(=O)Nc3ccc(Br)cc3)ccc2o1 | -12 | 3 | 4 | 1 | 80* | 1
CC1CCc2nc(NC(=O)C3CC3)sc2C1 (centres undefined) | -15 | 1 | 17 | 0 | 78* | 29
O=S(=O)(c1ccc(Cl)cc1)n1ccc2cccnc21 | -20 | 0 | x | -3 | 0 | x
CCc1nnc(NS(=O)(=O)c2ccc(N/C=C\C(=O)c3cccc(OC)c3)cc2)s1 | -3 | -4 | 2 | 1 | 7 | x
CCOC(=O)c1cccc(NC(=O)Nc2ccc(OCC)cc2)c1 | -6 | -2 | -12 | -2 | 76* | 2
Cc1cccc(Nc2nc(-c3ccncc3)cs2)c1 | -22 | 0 | x | 3 | -2 | x
CCOc1ccc(NC(=O)NC23CC4CC(CC(C4)C2)C3)cc1 | 0 | 0 | -21 | 3 | 88* | 47
CCOC(=O)c1c(C)[nH]c(C=Nc2ccccc2)c1O | -12 | 1 | x | -2 | 0 | x
O=S(=O)(CC(CN1CCCCC1)N1CCCCC1)c1ccc2ccccc2c1 (centres undefined) | -13 | 1 | -5 | -5 | 76* | 2
CC1(C)CC(=O)C(C2C3=C(CC(C)(C)CC3=O)Oc3ccccc32)C(=O)C1 (centres undefined) | -4 | 2 | 3 | 2 | 1 | x
N#CC(C#N)=C1C(=O)N(CCN2CCCCC2)c2ccccc21 | 0 | 2 | 12 | -28 | 90* | 35
SMILES | Mdm2 ligase inh | Wee1 stabilizer | Pf gamet viab | TNF necrop inh | zVAD death inh | zVAD necrop conf
CC(=O)Nc1ccc2c(COC(=O)CC3Sc4ccccc4NC3=O)cc(=O)oc2c1 (centres undefined) | -5 | -1 | -2 | 2 | 0 | x
N=C1S/C(=C\c2ccc(O)cc2)C(=O)N1c1ccc(F)cc1 | 9 | 3 | x | 2 | 80* | 1
CC1=CC(=Nc2c(C)n(C)n(-c3ccccc3)c2=O)C=CC1=O | -16 | -4 | x | -16 | 77* | 50*
O=C(Nc1cccc(F)c1)c1ccccc1 | -15 | -2 | x | 0 | 0 | x
CCN(CCCNC(=O)CCn1c(=O)[nH]c2ccccc2c1=O)c1cccc(C)c1 | -6 | -2 | x | 0 | -1 | x
CC(C)C(=O)n1nc(-c2cccnc2)nc1NCc1ccc(F)cc1 | -15 | -1 | 5 | 3 | 30 | x
Oc1ccc(-c2[nH]ncc2-c2cnn(-c3ccccc3)c2)c(O)c1 | 0 | 0 | x | -3 | 79* | 2
CC(=O)Nc1cccc(-c2csc(Nc3ccc(C)cn3)n2)c1 | -21 | 8 | x | -1 | 3 | x
O=C(CSc1nnc2n1CCCN2C(=S)Nc1ccc(Cl)cc1)c1ccccc1 | -5 | 0 | 3 | 96* | 93* | 3
O=C(NC12CC3CC(CC(C3)C1)C2)c1ccc(-c2ccc(Cl)cc2)o1 | -7 | -3 | 9 | 4 | 82* | 2
CCOc1nc(NCCC2=CCCCC2)nc(N2CCOCC2)n1 | -8 | 0 | x | -2 | 0 | x
COc1ccc(C(=O)Nc2nccs2)cc1OC | -17 | 1 | -47 | 30 | 80* | 46
Cn1nc(C(C)(C)C)cc1NC(=O)Nc1cc(Cl)cc(Cl)c1 | -5 | -1 | -13 | 22 | 94* | 93*
COC(=O)c1ccc(NC(=O)Nc2ccc(F)cc2)cc1 | -16 | -1 | x | 3 | 73 | x
NC(N)=NC(N)=NCCc1ccccc1 | x | 1 | x | 0 | 2 | x
COc1ccc(-n2nnnc2SCC(=O)Nc2cccc(O)c2)cc1 | x | x | -23 | x | x | x
O=c1c(Cl)c(N2CCCCC2)cnn1-c1nc2ccccc2[nH]1 | -17 | -3 | -8 | -5 | 1 | x
COC(=O)N/N=C\c1ccc(OC(=O)c2ccco2)cc1 | -13 | -1 | -15 | 0 | 1 | x
Nc1nnnn1/N=C/C(Br)=C/c1ccccc1 | 17 | 1 | x | -17 | 116* | 102*
CC(C)OC(=O)n1c(=S)oc2ccccc21 | -1 | 7 | x | -5 | 3 | x
O=C(Nc1ccc2c(c1)ncn2C1CCCCC1)c1ccco1 | -19 | 1 | -12 | 1 | 82* | 3
COc1cc(NC(=O)c2cccs2)ccc1NC(=O)c1cc2ccccc2o1 | 3 | -2 | -11 | 1 | 78* | 1
O=C1c2ccccc2C(=O)C1c1ccc2ccccc2n1 | -7 | 0 | -10 | -4 | 47 | x
O=c1cc(CN2CCN(c3ccc(F)cc3)CC2)nc2sccn12 | 8 | -5 | x | 0 | 0 | x
CCCCN(C)CCCNC(=O)CN1C(=O)CSc2ccc(S(=O)(=O)N3CCOCC3)cc21 | -5 | -1 | -68 | 0 | x | x
CCCn1c(C(C)Nc2nc(C)cs2)nc2cc(Cl)c(Cl)cc21 (centres undefined) | x | x | 6 | x | x | x
O=C(Nc1ccc(OC(F)(F)C(F)F)c(NC(=O)c2cccc(F)c2)c1)c1cccc(F)c1 | -22 | -1 | x | 2 | 0 | x
